assay: Cytotoxicity against human HuH7 cells assessed as reduction in cell viability by MTS assay; assay type: cell-based, Huh-7
In short: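 Viability of Huh-7 cells was read by MTS assay.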

Q: With `O=C(CCN1CCOCC1)N[C@@H](C(=O)N1CCC[C@H]1c1ncc(-c2ccc(-c3ccc(-c4cnc([C@@H]5CCCN5C(=O)[C@H](NC(=O)CCN5CCOCC5)c5ccccc5)s4)cc3)cc2)s1)c1ccccc1` as the compound, how does the CC50 read?
A: > 50 µM

Q: For `CCCC[C@@H](NC(=O)C1CC1)C(=O)N1CCC[C@H]1c1ncc(-c2ccc(-c3ccc(-c4cnc([C@@H]5CCCN5C(=O)[C@@H](CCCC)NC(=O)C5CC5)s4)cc3)cc2)s1`, which CC50 is on record?
A: > 50 µM

Q: With `CCCCCC(=O)N[C@@H](C(=O)N1CCC[C@H]1c1ncc(-c2ccc(-c3ccc(-c4cnc([C@@H]5CCCN5C(=O)[C@H](NC(=O)CCCCC)c5ccccc5)s4)cc3)cc2)s1)c1ccccc1` as the compound, how does the CC50 read?
A: > 50 µM

Q: With `O=C(CCN1CCCCC1)N[C@@H](C(=O)N1CCC[C@H]1c1ncc(-c2ccc(-c3ccc(-c4cnc([C@@H]5CCCN5C(=O)[C@H](NC(=O)CCN5CCCCC5)c5ccccc5)s4)cc3)cc2)s1)c1ccccc1` as the compound, how does the CC50 read?
A: > 50 µM

Q: Which CC50 does the source give for `O=C(N[C@H](C(=O)N1CCC[C@H]1c1ncc(-c2ccc(-c3ccc(-c4cnc([C@@H]5CCCN5C(=O)[C@H](NC(=O)c5ccoc5)c5ccccc5)s4)cc3)cc2)s1)c1ccccc1)c1ccoc1` here?
A: > 50 µM

Q: Which CC50 does the source give for `O=C(N[C@H](C(=O)N1CCC[C@H]1c1ncc(-c2ccc(-c3ccc(-c4cnc([C@@H]5CCCN5C(=O)[C@H](NC(=O)C5CCCC5)c5ccccc5)s4)cc3)cc2)s1)c1ccccc1)C1CCCC1` here?
A: > 50 µM

Q: With `O=C(CCn1cccc1)N[C@H](C(=O)N1CCC[C@H]1c1ncc(-c2ccc(-c3ccc(-c4cnc([C@@H]5CCCN5C(=O)[C@H](NC(=O)CCn5cccc5)c5ccccc5)s4)cc3)cc2)s1)c1ccccc1` as the compound, how does the CC50 read?
A: > 50 µM

Q: For `O=C(N[C@@H](C(=O)N1CCC[C@H]1c1ncc(-c2ccc(-c3ccc(-c4cnc([C@@H]5CCCN5C(=O)[C@H](NC(=O)C5CCC5)c5ccccc5)s4)cc3)cc2)s1)c1ccccc1)C1CCC1`, which CC50 is on record?
A: > 50 µM

Q: With `COC(=O)N[C@@H](CC(C)C)C(=O)N1CCC[C@H]1c1ncc(-c2ccc(-c3ccc(-c4cnc([C@@H]5CCCN5C(=O)[C@H](CC(C)C)NC(=O)OC)s4)cc3)cc2)s1` as the compound, how does the CC50 read?
A: > 50 µM

Q: Which CC50 does the source give for `O=C(N[C@@H](C(=O)N1CCC[C@H]1c1ncc(-c2ccc(-c3ccc(-c4cnc([C@@H]5CCCN5C(=O)[C@H](NC(=O)c5cccnc5)c5ccccc5)s4)cc3)cc2)s1)c1ccccc1)c1cccnc1` here?
A: > 50 µM

Q: For `O=C(N[C@@H](C(=O)N1CCC[C@H]1c1ncc(-c2ccc(-c3ccc(-c4cnc([C@@H]5CCCN5C(=O)[C@H](NC(=O)C5CCCC5)c5ccccc5)s4)cc3)cc2)s1)c1ccccc1)C1CCCC1`, which CC50 is on record?
A: > 50 µM

Q: Which CC50 does the source give for `CCC[C@@H](NC(=O)C1CC1)C(=O)N1CCC[C@H]1c1ncc(-c2ccc(-c3ccc(-c4cnc([C@@H]5CCCN5C(=O)[C@@H](CCC)NC(=O)C5CC5)s4)cc3)cc2)s1` here?
A: > 50 µM

Q: With `O=C(CCN1CCCC1)N[C@H](C(=O)N1CCC[C@H]1c1ncc(-c2ccc(-c3ccc(-c4cnc([C@@H]5CCCN5C(=O)[C@H](NC(=O)CCN5CCCC5)c5ccccc5)s4)cc3)cc2)s1)c1ccccc1` as the compound, how does the CC50 read?
A: > 50 µM

Q: Which CC50 does the source give for `CCC(=O)N[C@@H](C(=O)N1CCC[C@H]1c1ncc(-c2ccc(-c3ccc(-c4cnc([C@@H]5CCCN5C(=O)[C@H](NC(=O)CC)c5ccccc5)s4)cc3)cc2)s1)c1ccccc1` here?
A: > 50 µM

Q: With `CCC[C@H](NC(=O)OC)C(=O)N1CCC[C@H]1c1ncc(-c2ccc(-c3ccc(-c4cnc([C@@H]5CCCN5C(=O)[C@H](CCC)NC(=O)OC)s4)cc3)cc2)s1` as the compound, how does the CC50 read?
A: > 50 µM

Q: For `O=C(N[C@H](C(=O)N1CCC[C@H]1c1ncc(-c2ccc(-c3ccc(-c4cnc([C@@H]5CCCN5C(=O)[C@H](NC(=O)c5ccco5)c5ccccc5)s4)cc3)cc2)s1)c1ccccc1)c1ccco1`, which CC50 is on record?
A: > 50 µM

Q: For `CC(C)(C)C(=O)N[C@@H](C(=O)N1CCC[C@H]1c1ncc(-c2ccc(-c3ccc(-c4cnc([C@@H]5CCCN5C(=O)[C@H](NC(=O)C(C)(C)C)c5ccccc5)s4)cc3)cc2)s1)c1ccccc1`, which CC50 is on record?
A: > 50 µM

Q: With `O=C(N[C@H](C(=O)N1CCC[C@H]1c1ncc(-c2ccc(-c3ccc(-c4cnc([C@@H]5CCCN5C(=O)[C@H](NC(=O)c5ccncc5)c5ccccc5)s4)cc3)cc2)s1)c1ccccc1)c1ccncc1` as the compound, how does the CC50 read?
A: > 50 µM

Q: Which CC50 does the source give for `O=C(N[C@H](C(=O)N1CCC[C@H]1c1ncc(-c2ccc(-c3ccc(-c4cnc([C@@H]5CCCN5C(=O)[C@H](NC(=O)N5CCOCC5)c5ccccc5)s4)cc3)cc2)s1)c1ccccc1)N1CCOCC1` here?
A: > 50 µM

Q: For `O=C(N[C@H](C(=O)N1CCC[C@H]1c1ncc(-c2ccc(-c3ccc(-c4cnc([C@@H]5CCCN5C(=O)[C@H](NC(=O)C5CCCCC5)c5ccccc5)s4)cc3)cc2)s1)c1ccccc1)C1CCCCC1`, which CC50 is on record?
A: > 50 µM

Q: Which CC50 does the source give for `COC(=O)N[C@@H](C)C(=O)N1CCC[C@H]1c1ncc(-c2ccc(-c3ccc(-c4cnc([C@@H]5CCCN5C(=O)[C@H](C)NC(=O)OC)s4)cc3)cc2)s1` here?
A: > 50 µM

Q: Which CC50 does the source give for `CC(C)C[C@@H](NC(=O)C1CC1)C(=O)N1CCC[C@H]1c1ncc(-c2ccc(-c3ccc(-c4cnc([C@@H]5CCCN5C(=O)[C@@H](CC(C)C)NC(=O)C5CC5)s4)cc3)cc2)s1` here?
A: > 50 µM

Q: With `O=C(N[C@H](C(=O)N1CCC[C@H]1c1ncc(-c2ccc(-c3ccc(-c4cnc([C@@H]5CCCN5C(=O)[C@H](NC(=O)N5CCCCC5)c5ccccc5)s4)cc3)cc2)s1)c1ccccc1)N1CCCCC1` as the compound, how does the CC50 read?
A: > 50 µM

Q: Which CC50 does the source give for `O=C(N[C@H](C(=O)N1CCC[C@H]1c1ncc(-c2ccc(-c3ccc(-c4cnc([C@@H]5CCCN5C(=O)[C@H](NC(=O)c5cccnc5)c5ccccc5)s4)cc3)cc2)s1)c1ccccc1)c1cccnc1` here?
A: > 50 µM

Q: For `O=C(N[C@H](C(=O)N1CCC[C@H]1c1ncc(-c2ccc(-c3ccc(-c4cnc([C@@H]5CCCN5C(=O)[C@H](NC(=O)c5ccsc5)c5ccccc5)s4)cc3)cc2)s1)c1ccccc1)c1ccsc1`, which CC50 is on record?
A: > 50 µM

Q: Which CC50 does the source give for `CCN(CC)CCC(=O)N[C@H](C(=O)N1CCC[C@H]1c1ncc(-c2ccc(-c3ccc(-c4cnc([C@@H]5CCCN5C(=O)[C@H](NC(=O)CCN(CC)CC)c5ccccc5)s4)cc3)cc2)s1)c1ccccc1` here?
A: > 50 µM

Q: For `O=C(N[C@@H](C(=O)N1CCC[C@H]1c1ncc(-c2ccc(-c3ccc(-c4cnc([C@@H]5CCCN5C(=O)[C@H](NC(=O)c5ccsc5)c5ccccc5)s4)cc3)cc2)s1)c1ccccc1)c1ccsc1`, which CC50 is on record?
A: > 50 µM

Q: For `CS(=O)(=O)N[C@H](C(=O)N1CCC[C@H]1c1ncc(-c2ccc(-c3ccc(-c4cnc([C@@H]5CCCN5C(=O)[C@H](NS(C)(=O)=O)c5ccccc5)s4)cc3)cc2)s1)c1ccccc1`, which CC50 is on record?
A: > 50 µM

Q: Which CC50 does the source give for `O=C(N[C@H](C(=O)N1CCC[C@H]1c1ncc(-c2ccc(-c3ccc(-c4cnc([C@@H]5CCCN5C(=O)[C@H](NC(=O)c5ccccc5)c5ccccc5)s4)cc3)cc2)s1)c1ccccc1)c1ccccc1` here?
A: > 50 µM

Q: For `COC(=O)N[C@H](C(=O)N1CCC[C@H]1c1ncc(-c2ccc(-c3ccc(-c4cnc([C@@H]5CCCN5C(=O)[C@H](NC(=O)OC)c5ccccc5)s4)cc3)cc2)s1)c1ccccc1`, which CC50 is on record?
A: > 50 µM

Q: Which CC50 does the source give for `CN(C)CCC(=O)N[C@@H](C(=O)N1CCC[C@H]1c1ncc(-c2ccc(-c3ccc(-c4cnc([C@@H]5CCCN5C(=O)[C@H](NC(=O)CCN(C)C)c5ccccc5)s4)cc3)cc2)s1)c1ccccc1` here?
A: > 50 µM

Q: Which CC50 does the source give for `COC(=O)N[C@@H](C(=O)N1CCC[C@H]1c1ncc(-c2ccc(-c3ccc(-c4cnc([C@@H]5CCCN5C(=O)[C@H](NC(=O)OC)c5ccccc5)s4)cc3)cc2)s1)c1ccccc1` here?
A: > 50 µM

Q: For `CC[C@@H](NC(=O)C1CC1)C(=O)N1CCC[C@H]1c1ncc(-c2ccc(-c3ccc(-c4cnc([C@@H]5CCCN5C(=O)[C@@H](CC)NC(=O)C5CC5)s4)cc3)cc2)s1`, which CC50 is on record?
A: > 50 µM

Q: Which CC50 does the source give for `O=C(N[C@@H](C(=O)N1CCC[C@H]1c1ncc(-c2ccc(-c3ccc(-c4cnc([C@@H]5CCCN5C(=O)[C@H](NC(=O)c5ccncc5)c5ccccc5)s4)cc3)cc2)s1)c1ccccc1)c1ccncc1` here?
A: > 50 µM

— ChEMBL document CHEMBL4387700, “A novel, potent, and orally bioavailable thiazole HCV NS5A inhibitor for the treatment of hepatitis C virus” (Eur J Med Chem, 2019)
